# Results: ChEMBL document CHEMBL1817649, “Structure-guided design and synthesis of P1' position 1-phenylcycloalkylamine-derived pentapeptidic BACE1 inhibitors” (Bioorg Med Chem, 2011)
# What was measured:
# Beta-secretase 1 [1] = molecular target: T1, Beta-secretase 1 (Homo sapiens, UniProt P56817); assay: Inhibition of human recombinant BACE1 at 0.2 uM by FRET assay
# In short: (§1)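 Single-point screen of BACE1 inhibition, run first at the higher concentration and then at the lower one. Read-out is percent inhibition.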
# Beta-secretase 1 [2] = molecular target: T1, Beta-secretase 1; assay: Inhibition of human recombinant BACE1 at 2 uM by FRET assay; in short: as §1
# Beta-secretase 1 [3] = molecular target: T1, Beta-secretase 1; assay: Inhibition of human recombinant BACE1 by FRET assay
# T1 sequence (P56817 whole entry): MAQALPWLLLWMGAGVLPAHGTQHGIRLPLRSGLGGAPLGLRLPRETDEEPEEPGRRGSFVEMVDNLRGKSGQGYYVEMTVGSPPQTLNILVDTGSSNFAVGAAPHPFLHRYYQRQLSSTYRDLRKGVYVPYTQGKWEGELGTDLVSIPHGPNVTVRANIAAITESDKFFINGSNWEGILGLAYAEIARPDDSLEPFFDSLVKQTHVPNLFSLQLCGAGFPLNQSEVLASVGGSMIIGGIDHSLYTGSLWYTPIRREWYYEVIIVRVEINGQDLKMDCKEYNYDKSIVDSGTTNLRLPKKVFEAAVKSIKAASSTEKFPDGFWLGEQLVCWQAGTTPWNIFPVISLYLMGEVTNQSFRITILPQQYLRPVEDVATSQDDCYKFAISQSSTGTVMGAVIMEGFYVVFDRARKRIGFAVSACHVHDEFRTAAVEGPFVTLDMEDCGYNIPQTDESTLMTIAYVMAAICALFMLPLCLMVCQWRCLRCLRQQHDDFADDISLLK
inhibition (Beta-secretase 1 [1]) [%],inhibition (Beta-secretase 1 [2]) [%],IC50 (Beta-secretase 1 [3]) [nM],Compound
84,98,29,CC(C)[C@H](NC(=O)[C@@H](N)CNC(=O)c1[nH]c(=O)[nH]c(=O)c1F)C(=O)N[C@@H](CC1CCCCC1)C(=O)N[C@@H](Cc1ccccc1)[C@@H](O)C(=O)NC1(c2ccccc2)CCCC1
46,87,,CC(C)[C@H](NC(=O)[C@@H](N)CNC(=O)c1cc(O)ccc1O)C(=O)N[C@@H](CC1CCCCC1)C(=O)N[C@@H](Cc1ccccc1)[C@@H](O)C(=O)NC1(c2ccccc2)CCCCC1
51,88,,CC(C)[C@H](NC(=O)[C@@H](N)CNC(=O)c1cc(O)ccc1O)C(=O)N[C@@H](CC1CCCCC1)C(=O)N[C@@H](Cc1ccccc1)[C@@H](O)C(=O)N[C@H](C)c1ccccc1
58,90,,CC(C)C[C@H](NC(=O)[C@@H](NC(=O)[C@@H](N)CNC(=O)c1cc(O)ccc1O)C(C)C)C(=O)N[C@@H](Cc1ccccc1)[C@@H](O)C(=O)NC1(c2ccccc2)CCCC1
49,89,,CC(C)[C@H](NC(=O)[C@@H](N)CNC(=O)c1cc(O)ccc1O)C(=O)N[C@@H](CC1CCCCC1)C(=O)N[C@@H](Cc1ccccc1)[C@@H](O)C(=O)NC(C)(C)c1ccccc1
,57,,CC(C)[C@H](NC(=O)[C@@H](N)CNC(=O)c1cc(O)ccc1O)C(=O)N[C@@H](CC1CCCCC1)C(=O)N[C@@H](Cc1ccccc1)[C@@H](O)C(=O)NC1(c2ccccc2)CCN(Cc2ccccc2)CC1
77,97,40.6,CC(C)[C@H](NC(=O)[C@@H](N)CNC(=O)c1[nH]c(=O)[nH]c(=O)c1F)C(=O)N[C@@H](CC1CCCCC1)C(=O)N[C@@H](Cc1ccccc1)[C@@H](O)C(=O)NC1(c2ccccc2)CCCCC1
54,89,,CC(C)[C@H](NC(=O)[C@@H](N)CNC(=O)c1cc(O)ccc1O)C(=O)N[C@@H](CC1CCCCC1)C(=O)N[C@@H](Cc1ccccc1)[C@@H](O)C(=O)N[C@@H](C)c1ccccc1
58,89,,CC(C)[C@H](NC(=O)[C@@H](N)CNC(=O)c1cc(O)ccc1O)C(=O)N[C@@H](CC1CCCCC1)C(=O)N[C@@H](Cc1ccccc1)[C@@H](O)C(=O)NC1(c2ccccc2)CCCC1
43,86,,CC(C)C[C@H](NC(=O)[C@@H](NC(=O)[C@@H](N)CNC(=O)c1cc(O)ccc1O)C(C)C)C(=O)N[C@@H](Cc1ccccc1)[C@@H](O)C(=O)NC1(c2ccccc2)CCCCC1

# Further lines, the molecule ahead of its results:
Compound,inhibition (Beta-secretase 1 [1]) [%],inhibition (Beta-secretase 1 [2]) [%],IC50 (Beta-secretase 1 [3]) [nM]
CC(C)C[C@H](NC(=O)[C@@H](NC(=O)[C@@H](N)CNC(=O)c1cc(O)ccc1O)C(C)C)C(=O)N[C@@H](Cc1ccccc1)[C@@H](O)C(=O)N[C@@H](C)c1ccccc1,47,88,
CC(C)C[C@H](NC(=O)[C@@H](NC(=O)[C@@H](N)CNC(=O)c1[nH]c(=O)[nH]c(=O)c1F)C(C)C)C(=O)N[C@@H](Cc1ccccc1)[C@@H](O)C(=O)NC1(c2ccccc2)CCCCC1,85,98,24.8
CC(C)C[C@H](NC(=O)[C@@H](NC(=O)[C@@H](N)CNC(=O)c1[nH]c(=O)[nH]c(=O)c1F)C(C)C)C(=O)N[C@@H](Cc1ccccc1)[C@@H](O)C(=O)N[C@H](C)c1ccccc1,81,98,34.8
CC(C)C[C@H](NC(=O)[C@@H](NC(=O)[C@@H](N)CNC(=O)c1cc(O)ccc1O)C(C)C)C(=O)N[C@@H](Cc1ccccc1)[C@@H](O)C(=O)NC(C)(C)c1ccccc1,44,88,
CC(C)[C@H](NC(=O)[C@@H](N)CNC(=O)c1[nH]c(=O)[nH]c(=O)c1F)C(=O)N[C@@H](CC1CCCCC1)C(=O)N[C@@H](Cc1ccccc1)[C@@H](O)C(=O)NC1(c2ccccc2)CCN(Cc2ccccc2)CC1,64,95,
CC(C)[C@H](NC(=O)[C@@H](N)CNC(=O)c1[nH]c(=O)[nH]c(=O)c1F)C(=O)N[C@@H](CC1CCCCC1)C(=O)N[C@@H](Cc1ccccc1)[C@@H](O)C(=O)NC(C)(C)c1ccccc1,78,98,31.9
CC(C)C[C@H](NC(=O)[C@@H](NC(=O)[C@@H](N)CNC(=O)c1cc(O)ccc1O)C(C)C)C(=O)N[C@@H](Cc1ccccc1)[C@@H](O)C(=O)NC1(c2ccccc2)CCN(Cc2ccccc2)CC1,,59,
CC(C)C[C@H](NC(=O)[C@@H](NC(=O)[C@@H](N)CNC(=O)c1cc(O)ccc1O)C(C)C)C(=O)N[C@@H](Cc1ccccc1)[C@@H](O)C(=O)N[C@H](C)c1ccccc1,44,87,
CC(C)[C@H](NC(=O)[C@@H](N)CNC(=O)c1[nH]c(=O)[nH]c(=O)c1F)C(=O)N[C@@H](CC1CCCCC1)C(=O)N[C@@H](Cc1ccccc1)[C@@H](O)C(=O)N[C@@H](C)c1ccccc1,80,98,24.2
CC(C)[C@H](NC(=O)[C@@H](N)CNC(=O)c1[nH]c(=O)[nH]c(=O)c1F)C(=O)N[C@@H](CC1CCCCC1)C(=O)N[C@@H](Cc1ccccc1)[C@@H](O)C(=O)N[C@H](C)c1ccccc1,79,98,39.6
CC(C)C[C@H](NC(=O)[C@@H](NC(=O)[C@@H](N)CNC(=O)c1[nH]c(=O)[nH]c(=O)c1F)C(C)C)C(=O)N[C@@H](Cc1ccccc1)[C@@H](O)C(=O)NC(C)(C)c1ccccc1,83,98,27
CC(C)C[C@H](NC(=O)[C@@H](NC(=O)[C@@H](N)CNC(=O)c1[nH]c(=O)[nH]c(=O)c1F)C(C)C)C(=O)N[C@@H](Cc1ccccc1)[C@@H](O)C(=O)NC1(c2ccccc2)CCN(Cc2ccccc2)CC1,59,93,
CC(C)C[C@H](NC(=O)[C@@H](NC(=O)[C@@H](N)CNC(=O)c1[nH]c(=O)[nH]c(=O)c1F)C(C)C)C(=O)N[C@@H](Cc1ccccc1)[C@@H](O)C(=O)NC1(c2ccccc2)CCCC1,86,99,11.6
CC(C)C[C@H](NC(=O)[C@@H](NC(=O)[C@@H](N)CNC(=O)c1[nH]c(=O)[nH]c(=O)c1F)C(C)C)C(=O)N[C@@H](Cc1ccccc1)[C@@H](O)C(=O)N[C@@H](C)c1ccccc1,83,99,20.4
